A short description of experiment [1]: Growth inhibition of human A172 cells after 6 days. Particulars: a 172. Format: functional, cell-based.
Experiment [2] in a line: Cytotoxicity against human A172 cells after 6 days. Format: functional, cell-based, A 172. The procedure, abridged:
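A172 glioma cells in high-glucose DMEM with 10% heat-inactivated FBS and penicillin/streptomycin, seeded at 5 × 10^3 cells/mL (1 mL/well). After 24 h, alkaloids were added from fresh 1 mg/mL DMSO stocks (final DMSO ≤0.5%; controls DMSO-matched). Total cell number counted by particle counter after 6 days. IC50 (50% inhibition vs untreated) taken from dose–response curves; mean ± SD, ≥3 independent experiments.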

Where [3] appears, read: Homo sapiens, A 172, 144 h, read-out: IC50.

The IC50 is the concentration needed to halve the response being measured.

Values after ≈ are worked out from the molar mass of the structure shown. Where only a bound is given, the exact number is not on record here.

In experiment [1], `CCN1C[C@]2(COC)CC[C@H](OC)[C@]34C1C([C@H](OC)[C@H]23)[C@]1(OC(C)=O)[C@H]2[C@@H](OC(=O)c3ccc(OC)cc3)[C@](O)(C[C@H]24)[C@@H](OC)[C@@H]1O` [DEOXYJESACONITINE] came in with a relative cell growth of 0.97. Compound `CCN1C[C@]2(COC)CC[C@H](OC)[C@]34C1C([C@H](OC)[C@H]23)[C@]1(OC(C)=O)[C@H]2[C@@H](OC(=O)c3ccccc3)[C@](O)(C[C@H]24)[C@@H](OC)[C@@H]1O` [DEOXYACONITINE] yielded a relative cell growth in experiment [1] of 0.99. Compound `C=C1[C@H]2C[C@H]3C4N5C[C@]6(C)CCC[C@]47[C@H]([C@H]2O)C3(C[C@]5(OC(=O)c2cccc(C(F)(F)F)c2)[C@H]67)[C@@H]1O` yielded a relative cell growth in experiment [1] of 1.04. `C=C1[C@H]2C[C@H]3C4N5C[C@]6(C)CCC[C@]47[C@H]([C@H]2OC(=O)c2ccccc2)C3(C[C@]5(OC(=O)c2ccccc2)[C@H]67)[C@@H]1O` registered an IC50 in experiment [2] (a 172) of 1.3 µg/mL (≈ 2.42 µM). In addition, the relative cell growth in experiment [1] is 0.76. Compound `C=C1[C@@H](O)[C@]23C[C@@H]1[C@@H](OC(=O)c1ccc(OC)c(OC)c1)C[C@H]2[C@@]12C4C3C[C@@H]1[C@@](C)(CC[C@H]2O)CN4CC` yielded a relative cell growth in experiment [1] of 0.97. As for `C=C1[C@H]2C[C@H]3C4N5C[C@]6(C)CCC[C@]47[C@H]([C@H]2OC(=O)c2ccc([N+](=O)[O-])cc2)C3(C[C@]5(O)[C@H]67)[C@@H]1O`, the IC50 in experiment [2] (setting [3]) came to 1.5 µg/mL (≈ 3.13 µM). In addition, the relative cell growth in experiment [1] came out at 0.22. `CCN1C[C@]2(COC)[C@H](O)C[C@H](OC)[C@]34C1C([C@H](OC)[C@H]23)[C@]1(OC)[C@H]2[C@@H](OC(=O)c3ccc(OC)cc3)[C@](O)(C[C@H]24)[C@@H](OC)[C@@H]1O` [ALJESACONITINE A] gave a relative cell growth in experiment [1] of 0.93. Turning to `COC[C@]12CN(C)C3C4[C@H](OC)[C@H]1[C@@]3([C@@H](OC)C[C@H]2O)[C@@H]1C[C@@]2(O)[C@H](OC(=O)c3ccccc3)[C@@H]1[C@]4(OC)[C@@H](O)[C@@H]2OC` [HOKBUSINE A], the relative cell growth in experiment [1] was found to be 1.03. On to `C=C1[C@H]2C[C@H]3C4N(Cc5ccccc5)C[C@]5(C)CCC[C@]46[C@H]([C@H]2O)C3(CC(=O)[C@H]56)[C@@H]1O` (some centres not stated), for which, in experiment [1], the relative cell growth is 1.01. As to `C=C1[C@H]2C[C@H]3C4N5C[C@]6(C)CCC[C@]47[C@H]([C@H]2OC(=O)c2ccc(OC)c(OC)c2)C3(C[C@]5(O)[C@H]67)[C@@H]1O`, the 50% inhibitory concentration (IC50) in experiment [2] (setting [3]) came out at 1.2 µg/mL (≈ 2.43 µM). The compound further registered a relative cell growth in experiment [1] of 0.47.

Regarding `C=C1[C@@H](O)[C@]23C[C@@H]1[C@@H](OC(C)=O)C[C@H]2[C@@]12C4C3C[C@@H]1[C@@](C)(CC[C@H]2O)CN4CC`, the IC50 in experiment [2] (setting [3]) is 5.6 µg/mL (≈ 13.9 µM). In addition, the relative cell growth in experiment [1] was 0.66. In experiment [1], `C=C1[C@H]2C[C@H]3C4N5C[C@]6(C)CCC[C@]47[C@H]([C@H]2OC(=O)c2cccc(C(F)(F)F)c2)C3(C[C@]5(O)[C@H]67)[C@@H]1O` showed a relative cell growth of 0.58.

As to `C=C1[C@H]2C[C@H]3C4N5C[C@]6(C)CCC[C@]47[C@H]([C@H]2OC(=O)/C=C/c2ccccc2)C3(C[C@]5(O)[C@H]67)[C@@H]1O`, in experiment [2] (setting [3]), the IC50 was 0.89 µg/mL (≈ 1.94 µM). Also, in experiment [1], the relative cell growth is 0.49.

On to `C=C1[C@H]2C[C@H]3C4N5C[C@]6(C)CCC[C@]47[C@H]([C@H]2OC(=O)c2cccc(C(F)(F)F)c2)C3(CC5[C@H]67)[C@@H]1O`, for which, in experiment [1], the relative cell growth came to 0.6. For `C=C1[C@H]2C[C@H]3C4N5C[C@]6(C)CCC[C@]47[C@H]([C@H]2O)C3(C[C@]5(OC(=O)c2ccc(OC)cc2)[C@H]67)[C@@H]1O`, the relative cell growth in experiment [1] was determined as 0.99. Consider `C=C1[C@@H](O)[C@]23C[C@@H]1[C@@H](OC(=O)c1ccccc1)C[C@H]2[C@@]12C4C3C[C@@H]1[C@@](C)(CC[C@H]2O)CN4CC`, for which the relative cell growth in experiment [1] turned out to be 0.82.

Compound `CCN1C[C@]2(COC)CC[C@H](OC)[C@]34C1[C@@](O)([C@@H](OC)[C@H]23)[C@@]1(O)C[C@H](OC)[C@H]2C[C@@H]4[C@@H]1[C@H]2OC(C)=O` displayed a relative cell growth in experiment [1] of 0.99. Turning to `COC[C@]12CC[C@H](O)[C@]34C(NC1)[C@@](O)([C@@H](OC)[C@H]23)[C@@]1(O)C[C@H](OC)[C@H]2C[C@@H]4[C@@H]1[C@H]2O`, the relative cell growth in experiment [1] turned out to be 0.9. On to `C=C1[C@H]2C[C@H]3C4N5C[C@]6(C)CCC[C@]47[C@H]([C@H]2O)C3(C[C@]5(O)[C@H]67)[C@@H]1O` [PSEUDOKOBUSINE], for which the IC50 in experiment [2] (setting [3]) is > 5 µg/mL. The compound also registered a relative cell growth in experiment [1] of 0.84. For the compound `COC[C@]12CC[C@H]3OC1NC1[C@@]34[C@@H]3C[C@H]5[C@H](O)[C@@H]3[C@](O)(C[C@@H]5OC)[C@]1(O)[C@@H](OC)[C@H]24`, in experiment [1], the relative cell growth was found to be 1.04. Consider `COC[C@]12CC[C@H](O)[C@]34C(NC1)[C@@](O)([C@@H](OC)[C@H]23)[C@@]1(O)C[C@H](OC)[C@H]2C[C@@H]4[C@@H]1[C@H]2OC`, for which the relative cell growth in experiment [1] worked out at 0.93. `CCN1C[C@]2(C)CC[C@H](OC)[C@@]34C1[C@@]1(OCO[C@@]15C[C@H](OC)[C@H]1C[C@@H]3[C@@H]5[C@H]1O)[C@@H](O)[C@H]24` [DELPHELINE] had a relative cell growth in experiment [1] of 1.1.

As for `C=C1[C@H]2C[C@H]3C4N(Cc5ccccc5)C[C@]5(C)CCC[C@]46[C@H]([C@H]2O)C3(CC(=O)[C@H]56)[C@@H]1OCc1ccccc1` (some centres not stated), in experiment [2] (setting [3]), the half-inhibitory concentration (IC50) was > 5 µg/mL. The same compound had a relative cell growth in experiment [1] of 1.04. Consider `CCN1C[C@]2(COC)CC[C@H](O)[C@]34C1[C@@](O)([C@@H](OC)[C@H]23)[C@@]1(O)C[C@H](OC)[C@H]2C[C@@H]4[C@@H]1[C@H]2OC(C)=O`, for which the relative cell growth in experiment [1] was 1.11. On the same count and under the same terms, under `C=C1[C@@H](OC(C)=O)[C@]23C[C@@H]1[C@@H](OC(C)=O)C[C@H]2[C@@]12C4C3C[C@@H]1[C@@](C)(CC[C@H]2O)CN4CC` stands 1.03. The same measure, in the same setting: under `C=C1[C@H]2C[C@H]3C4N5C[C@]6(C)CCC[C@]47[C@H]([C@H]2O)C3(C[C@]5(OC(=O)c2ccccc2)[C@H]67)[C@@H]1O` stands 0.93.

As for `C=C1[C@H]2C[C@H]3C4N5C[C@]6(C)CCC[C@]47[C@H]([C@H]2O)C3(C[C@]5(O)[C@H]67)[C@@H]1OC(=O)c1ccc(OC)c(OC)c1`, the IC50 in experiment [2] (setting [3]) is 2.9 µg/mL (≈ 5.88 µM). This compound also yielded a relative cell growth in experiment [1] of 0.97. Consider `COC[C@@]12CC[C@H](OC)[C@]34C(C([C@H](OC)[C@H]13)[C@]1(OC(C)=O)[C@H]3[C@@H](OC(=O)c5ccccc5)[C@](O)(C[C@H]34)[C@@H](OC)[C@@H]1O)N(C)C2` [HYPACONITINE], for which the relative cell growth in experiment [1] turned out to be 1.08. Consider `C=C1[C@@H](O)[C@]23C[C@@H]1[C@@H](OC(=O)c1ccc(OC)cc1)C[C@H]2[C@@]12C4C3C[C@@H]1[C@@](C)(CC[C@H]2O)CN4CC`, for which the relative cell growth in experiment [1] worked out at 0.84. For the compound `C=C1[C@H]2C[C@H]3C4N5C[C@]6(C)CCC[C@]47[C@H]([C@H]2OC(=O)c2ccc(OC)cc2)C3(C[C@]5(O)[C@H]67)[C@@H]1O`, the IC50 in experiment [2] (setting [3]) amounted to 1.3 µg/mL (≈ 2.8 µM). Moreover, the relative cell growth in experiment [1] stood at 0.23.

`C=C1[C@@H](OC(C)=O)[C@]23C[C@@H]1[C@@H](OC(C)=O)C[C@H]2[C@@]12C4C3C[C@@H]1[C@@](C)(CC[C@H]2OC(C)=O)CN4CC`: the concentration for half-maximal inhibition (IC50) in experiment [2] (setting [3]) was > 5 µg/mL. The same compound returned a relative cell growth in experiment [1] of 1.02.

Take `C=C1[C@H]2C[C@H]3C4N5C[C@]6(C)CCC[C@]47[C@H]([C@H]2O)C3(CC5[C@H]67)[C@@H]1O` [KOBUSINE]: the IC50 in experiment [2] (setting [3]) is > 5 µg/mL. The relative cell growth in experiment [1] came to 0.76.

Consider `CC(=O)O[C@H]1C[C@H]2C3C4C[C@@H]5[C@@]6(C)CC[C@H](OC(C)=O)[C@@]5(C4N(C)C6)[C@@H]3[C@H]1[C@@]1(CO1)[C@H]2O` (some centres not stated) [YESOXINE], for which the IC50 in experiment [2] (setting [3]) is > 5 µg/mL. In experiment [1], this compound gave a relative cell growth of 1.01.

As for `C=C1[C@@H](OC(C)=O)[C@]23C[C@@H]1[C@@H](O)C[C@H]2[C@@]12C4C3C[C@@H]1[C@@]1(C)CC[C@H]2OC1N4CC` [DEHYDROLUCIDUSCULINE], the IC50 in experiment [2] (setting [3]) is > 5 µg/mL. In addition, the relative cell growth in experiment [1] worked out at 1.18.

Consider `COC[C@]12CC[C@H]3OC1NC1[C@@]34[C@@H]3C[C@H]5[C@H](OC)[C@@H]3[C@](O)(C[C@@H]5OC)[C@]1(O)[C@@H](OC)[C@H]24`, for which, in experiment [1], the relative cell growth was found to be 1.14.

On to `C=C1[C@H]2C[C@H]3C4N5C[C@]6(C)CCC[C@]47[C@H]([C@H]2O)C3(C[C@]5(OC(=O)/C=C/c2ccccc2)[C@H]67)[C@@H]1O`, for which, in experiment [1], the relative cell growth amounted to 0.97. Take `C=C1[C@H]2C[C@H]3C4N5C[C@]6(C)CCC[C@]47[C@H]([C@H]2O)C3(C[C@]5(OC(=O)c2ccc(OC)c(OC)c2)[C@H]67)[C@@H]1O`: the IC50 in experiment [2] (setting [3]) was 3.7 µg/mL (≈ 7.5 µM). Further, the relative cell growth in experiment [1] is 0.84.

On to `C=C1[C@H]2C[C@H]3C4N5C[C@]6(C)CCC[C@]47[C@H]([C@H]2O)C3(C[C@]5(OC(=O)c2ccc([N+](=O)[O-])cc2)[C@H]67)[C@@H]1O`, for which the relative cell growth in experiment [1] turned out to be 0.96.

Source of the values: ChEMBL document CHEMBL1141436, “Inhibitory effects of diterpenoid alkaloids on the growth of A172 human malignant cells” (J Nat Prod, 2007).
